The results in this text go back to ChEMBL document CHEMBL4373640, “Synthesis and antitumor activity of aza-brazilan derivatives containing imidazolium salt pharmacophores” (Medchemcomm, 2019).

Assay type in all cases: functional, cell-based
In one assay the test system is SW480. The assay is described as follows: Cytotoxicity against human SW480 cells assessed as reduction in cell viability after 48 hrs by MTS assay. Conditions: SW480, 48 h. In a few lines:
(§1)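 Cells (5 × 10^3 per well) were plated 12 h before treatment, then exposed continuously to compound for 48 h. MTS was added, with 1–4 h incubation at 37 °C and OD read at 490 nm. IC50 is the concentration cutting OD by 50% versus untreated cells, taken from dose–response curves. Values are the mean of three independent determinations.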
A general note: Formazan colour is commonly taken as a measure of viable cells.

A further assay has as its system MCF7. The assay is described as follows: Cytotoxicity against human MCF7 cells assessed as reduction in cell viability after 48 hrs by MTS assay. The conditions noted are these: MCF7, 48 h. In a few lines:
as §1

Another assay relates to A549. The assay is described as follows: Cytotoxicity against human A549 cells assessed as reduction in cell viability after 48 hrs by MTS assay. The conditions noted are these: A549, 48 h. The procedure, abridged:
as §1

Assay [1] can be described thus: Cytotoxicity against human SMMC-7221 cells assessed as reduction in cell viability after 48 hrs by MTS assay. The conditions noted are these: SMMC-7221, 48 h. In a few lines: as §1

On to `COc1ccc(C(=O)C[n+]2c(C)n(CCC(=O)N3C[C@@H]4Cc5cc(OC)c(OC)cc5[C@@H]4c4cccc(OC)c43)c3ccccc32)cc1`, for which the IC50 in the assay with SW480 is 15400 nM; in the assay with MCF7, above 20000 nM; in the assay on A549 it was above 20000 nM; in assay [1], above 20000 nM.
On to `COc1cccc2c1N(CCCn1c[n+](CC(=O)c3ccc4ccccc4c3)c3cc(C)c(C)cc31)C[C@@H]1Cc3ccccc3[C@H]21`, for which the IC50 with SW480 came to 1460 nM; with MCF7 it was 910 nM; in the assay with A549, 1470 nM; in assay [1], 1090 nM.
Taken in the same sequence, the figures for `COc1cccc2c1N(C(=O)CCn1c(C)[n+](CC(=O)c3ccc4ccccc4c3)c3ccccc31)C[C@@H]1Cc3ccccc3[C@H]21` were 1440 nM, 1460 nM, 4710 nM and 1510 nM.
Taken in the same sequence, the figures for `COc1ccc(C(=O)C[n+]2c(C)n(CCCN3C[C@@H]4Cc5cc(OC)c(OC)cc5[C@@H]4c4cccc(OC)c43)c3ccccc32)cc1` were 2340 nM, 3360 nM, 14400 nM and 5360 nM.
`COc1cccc2c1N(CCCn1c[n+](CC(=O)c3ccc4ccccc4c3)c3cc(C)c(C)cc31)C[C@@H]1Cc3ccc(Br)cc3[C@H]21`: the IC50 in the assay on SW480 was 4260 nM; in the assay with MCF7, 1580 nM; in the assay with A549 it was 3480 nM; in assay [1], 1350 nM.
The like results for `COc1cc2c(cc1OC)[C@@H]1c3cccc(OC)c3N(CCCn3c[n+](CC(=O)c4ccc5ccccc5c4)c4cc(C)c(C)cc43)C[C@@H]1C2` were, in that order, 1380 nM, 1120 nM, 4910 nM and 1710 nM.
With `COc1cccc2c1N(C(=O)CCn1c[n+](Cc3ccc4ccccc4c3)c3cc(C)c(C)cc31)C[C@@H]1Cc3ccc(Br)cc3[C@H]21`, the IC50 with SW480 came out at 1050 nM; in the assay on MCF7, 1050 nM; in the assay on A549, 1450 nM; in assay [1], 1090 nM.
Take `COc1cc2c(cc1OC)[C@@H]1c3cccc(OC)c3N(CCCn3c(C)[n+](Cc4ccc5ccccc5c4)c4ccccc43)C[C@@H]1C2`: the concentration for half-maximal inhibition (IC50) was found to be 1500 nM in the assay on SW480, 1070 nM in the assay with MCF7, 1530 nM in the assay with A549 and 1130 nM in assay [1].
With `COc1cc2c(cc1OC)[C@@H]1c3cccc(OC)c3N(C(=O)CCn3c(C)[n+](CC(=O)c4ccc5ccccc5c4)c4ccccc43)C[C@@H]1C2`, the IC50 with SW480 was 3790 nM; in the assay with MCF7, 4670 nM; in the assay on A549 it was 9290 nM; in assay [1], 6530 nM.
Taken in the same sequence, the figures for `COc1cc2c(cc1OC)[C@@H]1c3cccc(OC)c3N(CCCn3c(C)[n+](CC(=O)c4ccc5ccccc5c4)c4ccccc43)C[C@@H]1C2` were 2060 nM, 2160 nM, 8260 nM and 5460 nM.
Regarding `COc1ccc(C(=O)C[n+]2c(C)n(CCCN3C[C@@H]4Cc5ccccc5[C@@H]4c4cccc(OC)c43)c3ccccc32)cc1`, the IC50 is 1270 nM in the assay on SW480, 400 nM with MCF7, 3650 nM with A549 and 1320 nM in assay [1].
Taken in the same sequence, the figures for `COc1cccc2c1N(C(=O)CCn1c[n+](Cc3ccc4ccccc4c3)c3cc(C)c(C)cc31)C[C@@H]1Cc3ccccc3[C@H]21` were 970 nM, 930 nM, 2580 nM and 1030 nM.
For the compound `COc1cccc2c1N(CCCn1cnc3cc(C)c(C)cc31)C[C@@H]1Cc3ccc(Br)cc3[C@H]21`, the half-maximal inhibitory concentration (IC50) (in the assay on SW480; in the assay on MCF7; with A549; in assay [1]) was above 20000 nM each time.
Take `COc1cc2c(cc1OC)[C@@H]1c3cccc(OC)c3N(CCCn3c[n+](Cc4ccc5ccccc5c4)c4cc(C)c(C)cc43)C[C@@H]1C2`: the IC50 with SW480 stood at 1620 nM; in the assay with MCF7, 1490 nM; with A549 it was 5830 nM; in assay [1], 1820 nM.
The like results for `COc1cccc2c1N(C(=O)CCn1cnc3cc(C)c(C)cc31)C[C@@H]1Cc3ccccc3[C@H]21` were, in that order, above 20000 nM, above 20000 nM, above 20000 nM and above 20000 nM.
Taken in the same sequence, the figures for `COc1ccc(C(=O)C[n+]2cn(CCCN3C[C@@H]4Cc5ccccc5[C@@H]4c4cccc(OC)c43)c3cc(C)c(C)cc32)cc1` were 1730 nM, 1260 nM, 1400 nM and 1420 nM.
The like results for `COc1cc2c(cc1OC)[C@@H]1c3cccc(OC)c3N(CCCn3c(C)[n+](Cc4ccc(C)cc4)c4ccccc43)C[C@@H]1C2` were, in that order, 3510 nM, 5540 nM, 14400 nM and 6490 nM.
Regarding `COc1cccc2c1N(CCCn1c[n+](Cc3ccc4ccccc4c3)c3cc(C)c(C)cc31)C[C@@H]1Cc3ccccc3[C@H]21`, the IC50 is 930 nM in the assay on SW480, 910 nM with MCF7, 1510 nM in the assay on A549 and 850 nM in assay [1].
With `COc1cccc2c1N(CCCn1c(C)[n+](Cc3ccc(C)cc3)c3ccccc31)C[C@@H]1Cc3ccccc3[C@H]21`, the 50% inhibitory concentration (IC50) turned out to be 1660 nM in the assay with SW480, 1470 nM in the assay with MCF7, 4250 nM with A549 and 1800 nM in assay [1].
Taken in the same sequence, the figures for `COc1cc2c(cc1OC)[C@@H]1c3cccc(OC)c3N(CCCn3cnc4cc(C)c(C)cc43)C[C@@H]1C2` were above 20000 nM, above 20000 nM, above 20000 nM and above 20000 nM.
Taken in the same sequence, the figures for `COc1cccc2c1N(C(=O)CCn1c(C)[n+](Cc3ccc4ccccc4c3)c3ccccc31)C[C@@H]1Cc3ccccc3[C@H]21` were 770 nM, 960 nM, 3680 nM and 1450 nM.
The like results for `COc1cccc2c1N(CCCn1c(C)[n+](Cc3ccc(C)cc3)c3ccccc31)C[C@@H]1Cc3ccc(Br)cc3[C@H]21` were, in that order, 1620 nM, 1080 nM, 1420 nM and 980 nM.
Turning to `COc1cc2c(cc1OC)[C@@H]1c3cccc(OC)c3N(C(=O)CCn3cnc4cc(C)c(C)cc43)C[C@@H]1C2`, the IC50 (with SW480; in the assay with MCF7; with A549; in assay [1]) was above 20000 nM throughout.
Consider `COc1cc2c(cc1OC)[C@@H]1c3cccc(OC)c3N(CCCn3c[n+](Cc4ccc(C)cc4)c4cc(C)c(C)cc43)C[C@@H]1C2`, for which the IC50 in the assay on SW480 was 2000 nM; in the assay on MCF7, 2000 nM; in the assay with A549, 4830 nM; in assay [1], 1710 nM.
Regarding `COc1cccc2c1N(CCCn1c(C)[n+](Cc3ccc4ccccc4c3)c3ccccc31)C[C@@H]1Cc3ccccc3[C@H]21`, the IC50 in the assay on SW480 is 2160 nM; in the assay on MCF7 it was 1020 nM; in the assay with A549 it was 5740 nM; in assay [1], 2060 nM.
The like results for `COc1cccc2c1N(C(=O)CCn1c(C)nc3ccccc31)C[C@@H]1Cc3ccccc3[C@H]21` were, in that order, above 20000 nM, above 20000 nM, above 20000 nM and above 20000 nM.
`COc1cccc2c1N(C(=O)CCn1c(C)[n+](CC(=O)c3ccc4ccccc4c3)c3ccccc31)C[C@@H]1Cc3ccc(Br)cc3[C@H]21`: the concentration for half-maximal inhibition (IC50) was determined as 1750 nM in the assay on SW480, 1430 nM in the assay with MCF7, 2630 nM in the assay with A549 and 1580 nM in assay [1].
As to `COc1cccc2c1N(CCCn1c(C)nc3ccccc31)C[C@@H]1Cc3ccc(Br)cc3[C@H]21`, the half-maximal inhibitory concentration (IC50) (with SW480; in the assay on MCF7; in the assay with A549; in assay [1]) was above 20000 nM throughout.
On to `COc1cccc2c1N(CCCn1c(C)nc3ccccc31)C[C@@H]1Cc3ccccc3[C@H]21`, for which the concentration for half-maximal inhibition (IC50) (in the assay with SW480; in the assay with MCF7; in the assay with A549; in assay [1]) was above 20000 nM each time.
In the case of `COc1ccc(C(=O)C[n+]2cn(CCCN3C[C@@H]4Cc5cc(OC)c(OC)cc5[C@@H]4c4cccc(OC)c43)c3cc(C)c(C)cc32)cc1`, the IC50 with SW480 was found to be 1800 nM; in the assay on MCF7, 2140 nM; in the assay on A549 it was 8270 nM; in assay [1], 4500 nM.
Taken in the same sequence, the figures for `COc1cccc2c1N(CCCn1c[n+](Cc3ccc(C)cc3)c3cc(C)c(C)cc31)C[C@@H]1Cc3ccccc3[C@H]21` were 560 nM, 670 nM, 1510 nM and 660 nM.
As for `COc1ccc(C(=O)C[n+]2c(C)n(CCCN3C[C@@H]4Cc5ccc(Br)cc5[C@@H]4c4cccc(OC)c43)c3ccccc32)cc1`, the IC50 in the assay with SW480 was found to be 1240 nM; in the assay on MCF7, 1010 nM; with A549, 1220 nM; in assay [1] it was 930 nM.
Taken in the same sequence, the figures for `COc1cccc2c1N(C(=O)CCn1c(C)nc3ccccc31)C[C@@H]1Cc3ccc(Br)cc3[C@H]21` were above 20000 nM, above 20000 nM, above 20000 nM and above 20000 nM.
With `COc1cccc2c1N(C(=O)CCn1cnc3cc(C)c(C)cc31)C[C@@H]1Cc3ccc(Br)cc3[C@H]21`, the IC50 (with SW480; in the assay with MCF7; in the assay with A549; in assay [1]) was above 20000 nM each time.

The IC50 is the concentration needed to halve the response being measured.
